Tests used:
[1] = target: Tubulin; assay: (§1) Activation of tubulin (unknown origin) polymerization; assay type: protein-complex assay, Homo sapiens
Procedure, shortened: (§2)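 Purified brain tubulin (kit), final 3.0 mg/mL, in 80.0 mM PIPES sesquisodium pH 6.9, 2.0 mM MgCl2, 0.5 mM EGTA, 1 mM GTP, 10.2% glycerol; components prewarmed to 37 °C, reaction started by adding tubulin. A340 read each minute for 1 h. Single-point % stimulation used 10 μM compound; EC50 from 3.75, 7.5, 15, 30, 60 μM.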

[2] = test system: K562; assay: Cytotoxicity against human K562 cells after 48 hrs by MTT assay; assay type: functional, cell-based
Procedure, shortened: (§3)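 Log-phase cells (40000–50000 cells/mL) grown in DMEM with 10% fetal calf serum (5% CO2, 37 °C) and exposed 48 h to five concentrations, 3–5 replicates. Read-out was MTT with absorbance at 570 nm; IC50 reported as mean ± SD of three independent experiments. Resistant A549 and HeLa sublines were made by stepwise paclitaxel selection; resistance index = IC50(resistant)/IC50(sensitive).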

[3] = test system: Mus musculus; assay: Toxicity in human A549 cells xenografted BALB/c nude mouse assessed as change in body weight at 30 mg/kg, ig; assay type: organism-based; parameters: dose 30 mg/kg, route intragastric; details: in vivo, po
Procedure, shortened: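 Male BALB/c nude mice, 5 weeks old (18–20 g), implanted subcutaneously in the right armpit with A549 tumor fragments (3 mm3). On day 13, at 100–200 mm3, daily intragastric dosing began: 100 or 500 mg/kg test compound, or 30 mg/kg paclitaxel, in Tween-80 diluted with saline. Vehicle given ip. Tumor volume and body weight followed; n = 6; inhibition rate at day 16.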

[4] = test system: A549; assay: Cytotoxicity against human A549 cells after 48 hrs by MTT assay; assay type: functional, cell-based; procedure, shortened: as §3
[5] = Cytotoxicity against human QGY cells after 48 hrs by MTT assay; assay type: functional, cell-based; procedure, shortened: as §3
[6] = target: T1, Tubulin (Homo sapiens) (UniProt P68371+Q9H4B7+P0DPH7+P68366+Q13509+Q71U36+P04350+Q3ZCM7+P07437+P68363+Q9BQE3+Q6PEY2+Q13885+Q9BVA1+Q9BUF5); assay: Activation of tubulin (unknown origin) polymerization at 10 uM; assay type: protein-complex assay; procedure, shortened: as §2
[7] = test system: SW480; assay: Cytotoxicity against human SW480 cells after 48 hrs by MTT assay; assay type: functional, cell-based; procedure, shortened: as §3
[8] = test system: A549; assay: Cytotoxicity against paclitaxel-resistant human A549 cells after 48 hrs by MTT assay; assay type: functional, cell-based; details: A549, 48 h; procedure, shortened: as §3
[9] = test system: HeLa; assay: Cytotoxicity against human HeLa cells after 48 hrs by MTT assay; assay type: functional, cell-based; procedure, shortened: as §3
[10] = target: T1, Tubulin (Homo sapiens); assay: as §1; assay type: protein-complex assay; procedure, shortened: as §2

Structure (SMILES) | IC50 ([2]; Homo sapiens, K562, 48 h) [µM] | IC50 ([4]; Homo sapiens, A549, 48 h) [µM] | IC50 ([5]; Homo sapiens, QGY, 48 h) [µM] | Activity [6] [%] | IC50 ([7]; Homo sapiens, SW480, 48 h) [µM] | IC50 ([9]; Homo sapiens, HeLa, 48 h) [µM] | further results
CC(=O)O[C@H]1C(=O)[C@@]2(C)[C@H]([C@H](OC(=O)c3ccccc3)[C@]3(O)C[C@H](OC(=O)[C@H](O)[C@@H](NC(=O)c4ccccc4)c4ccccc4)C(C)=C1C3(C)C)[C@]1(OC(C)=O)CO[C@@H]1C[C@@H]2O [PACLITAXEL] | 0.0157 | 0.0082 | 0.0113 | 245 | 0.0121 | – | EC50 [1]: 1.23 µM; Activity [3]: Toxic; IC50 [8]: 1.04 µM
CCOC(=O)C1(C(=O)Nc2ccc(F)cc2)CC1c1cc(OC)c(OC)c(OC)c1 (trans isomer) [listing 1 of 2 here] | – | – | – | 7.9 | – | – | –
CCOC(=O)C1(C(=O)NCCc2ccc(F)cc2)CC1c1cc(OC)c(OC)c(OC)c1 (cis isomer) [listing 1 of 2 here] | – | – | – | 40.8 | – | – | –
CCOC(=O)C1(C(=O)Nc2ccc(OC)cc2)CC1c1cc(OC)c(OC)c(OC)c1 (cis isomer) | – | – | – | 25 | – | – | –
CCOC(=O)C1(C(=O)NCc2ccc(C)cc2)CC1c1cc(OC)c(OC)c(OC)c1 (cis isomer) | > 100 | 18.7 | – | – | – | 33.2 | IC50 ([5]; qgy): > 100 µM; IC50 ([7]; sw480): 29 µM
CCOC(=O)[C@]1(C(=O)Nc2ccccc2Cl)C[C@H]1c1cc(OC)c(OC)c(OC)c1 | 20.7 | 13.4 | 28 | 28.6 | 25.6 | 42.4 | EC50 [1]: 16.9 µM
CCOC(=O)C1(C(=O)NCc2ccc(OC)cc2)CC1c1cc(OC)c(OC)c(OC)c1 (trans isomer) | – | – | – | 50 | – | – | –
CCOC(=O)[C@@]1(C(=O)Nc2ccccc2)C[C@H]1c1cc(OC)c(OC)c(OC)c1 | > 100 | 65.9 | 48.7 | – | > 100 | > 100 | –
COc1cc([C@H]2C[C@]2(CO)C(=O)Nc2ccccc2)cc(OC)c1OC | > 100 | > 100 | > 100 | – | > 100 | > 100 | –
COc1cc([C@@H]2C[C@]2(CO)C(=O)Nc2ccccc2)cc(OC)c1OC | > 100 | 24.1 | 51.3 | 31.5 | 33.3 | 32 | EC50 [1]: 14.3 µM
CCOC(=O)C1(C(=O)Nc2ccccc2)CC1c1cc(OC)c(OC)c(OC)c1 (cis isomer) | – | – | – | 23.2 | – | – | –
CCOC(=O)[C@@]1(C(=O)NCc2ccc(C)cc2)C[C@@H]1c1cc(OC)c(OC)c(OC)c1 | > 100 | > 100 | > 100 | – | > 100 | > 100 | –
CCOC(=O)[C@]1(C(=O)Nc2ccccc2)C[C@@H]1c1cc(OC)c(OC)c(OC)c1 | > 100 | 21.3 | 38.1 | – | 31.7 | > 100 | –
CCOC(=O)C1(C(=O)NCCc2ccc(F)cc2)CC1c1cc(OC)c(OC)c(OC)c1 (cis isomer) [listing 2 of 2 here] | > 100 | – | > 100 | – | 75.1 | 58.1 | IC50 ([4]; a549): 49.3 µM
COc1cc([C@@H]2C[C@@]2(CO)C(=O)Nc2ccccc2)cc(OC)c1OC | > 100 | 43.2 | 36.7 | – | 76.8 | 86.4 | –
CCOC(=O)C1(C(=O)NCCc2cccc(F)c2)CC1c1cc(OC)c(OC)c(OC)c1 (cis isomer) | 76.1 | 52.3 | – | – | – | – | IC50 ([5]; qgy): 39.9 µM; IC50 ([7]; sw480): 35.5 µM; IC50 ([9]; hela): 28.1 µM
COc1cc([C@H]2C[C@]2(CO)C(=O)NCc2ccc(C)cc2)cc(OC)c1OC | > 100 | 60.7 | 56.1 | – | 94 | 57.8 | –
CCOC(=O)C1(C(=O)Nc2cccc([N+](=O)[O-])c2)CC1c1cc(OC)c(OC)c(OC)c1 (stereo in doubt; cis) | > 100 | 76.4 | > 100 | – | – | 59.4 | IC50 ([7]; sw480): > 100 µM
CCOC(=O)C1(C(=O)Nc2ccccc2Cl)CC1c1cc(OC)c(OC)c(OC)c1 (stereo in doubt; trans) | – | – | – | – | – | – | IC50 ([2]; k562): 14.2 µM; IC50 ([4]; a549): 18.5 µM; IC50 ([5]; qgy): 48.8 µM; IC50 ([7]; sw480): 66.7 µM; IC50 ([9]; hela): 76.4 µM
CCOC(=O)[C@@]1(C(=O)Nc2ccccc2)C[C@@H]1c1cc(OC)c(OC)c(OC)c1 | > 100 | > 100 | > 100 | – | > 100 | > 100 | –
CCOC(=O)C1(C(=O)Nc2ccccc2[N+](=O)[O-])CC1c1cc(OC)c(OC)c(OC)c1 (stereo in doubt) | 56.3 | 24.5 | 54.1 | – | 34.1 | 40.2 | –
CCOC(=O)C1(C(=O)NCCc2ccccc2F)CC1c1cc(OC)c(OC)c(OC)c1 (cis isomer) | > 100 | 27.3 | 34.1 | – | – | 58.2 | IC50 ([7]; sw480): 86.3 µM
CCOC(=O)[C@]1(C(=O)NCc2ccc(C)cc2)C[C@H]1c1cc(OC)c(OC)c(OC)c1 | > 100 | 13.3 | 32.1 | 79.3 | 36.4 | 28.5 | EC50 [1]: 5.83 µM; Activity [10]: Dose-dependent effect
CCOC(=O)C1(C(=O)Nc2ccc(F)cc2)CC1c1cc(OC)c(OC)c(OC)c1 (trans isomer) [listing 2 of 2 here] | – | – | – | – | – | – | IC50 ([2]; k562): > 100 µM; IC50 ([4]; a549): 28 µM; IC50 ([5]; qgy): 36.1 µM; IC50 ([7]; sw480): 42 µM; IC50 ([9]; hela): 36.8 µM
CCOC(=O)C1(C(=O)Nc2cccc(Cl)c2)CC1c1cc(OC)c(OC)c(OC)c1 (stereo in doubt; cis) | – | – | – | 50 | – | – | –
